From ChEMBL document CHEMBL1806361, “Discovery of potent, selective, and orally bioavailable quinoline-based dipeptidyl peptidase IV inhibitors targeting Lys554” (Bioorg Med Chem, 2011)

How the values were obtained:
[1] = Solubility of the compound in water at pH 6.8 by HPLC analysis; format: physicochemical
[2] = Volume of distribution at steady state in rat at 1 mg/kg, po and 0.1 mg/kg, iv by LC/MS/MS; format: ADME, organism-based; settings: in vivo, read-out: Vdss
In short: (§1)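 Compound given orally at 1.0 mg/kg and intravenously at 0.1 mg/kg to rats and dogs. Blood sampled after dosing and spun to plasma. Plasma deproteinized with acetonitrile containing internal standard, then centrifuged. Supernatant diluted in 0.01 M ammonium acetate and spun again before LC/MS/MS quantitation. Values are means and SD of three experiments.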

[3] = Metabolic stability in rat liver microsomes at 1 uM after 60 mins by HPLC with UV detectors in presence of NADPH; format: ADME, Microsome; settings: read-out: Stability
In short: (§2)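 Hepatic microsomes (0.2 mg protein/mL final) and compound (1 µM final) were mixed on ice. Reaction started with NADPH, run 60 min at 37 °C, and stopped with ice-cold acetonitrile. Zero-time controls were quenched before compound addition.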

[4] = Volume of distribution at steady state in dog at 1 mg/kg, po and 0.1 mg/kg, iv by LC/MS/MS; format: ADME, organism-based, Canis lupus familiaris; settings: in vivo, read-out: Vdss; in short: as §1
[5] = system: Canis familiaris; test: AUC in dog at 1 mg/kg, po by LC/MS/MS; format: ADME, organism-based, Canis lupus familiaris, Plasma; parameters: dose 1 mg/kg, route oral; settings: in vivo; in short: as §1
[6] = system: Canis familiaris; test: Oral bioavailability in dog at 1 mg/kg by LC/MS/MS; format: ADME, organism-based, Canis lupus familiaris; settings: in vivo; in short: as §1
[7] = system: Rattus norvegicus; test: AUC in rat at 1 mg/kg, po by LC/MS/MS; format: ADME, organism-based, Plasma; parameters: dose 1 mg/kg, route oral; settings: in vivo; in short: as §1
[8] = Metabolic stability in human liver microsomes at 1 uM after 60 mins by HPLC with UV detectors in presence of NADPH; format: ADME, Microsome; settings: read-out: Stability; in short: as §2
[9] = Metabolic stability in dog liver microsomes at 1 uM after 60 mins by HPLC with UV detectors in presence of NADPH; format: ADME, Canis lupus familiaris, Microsome; settings: read-out: Stability; in short: as §2
[10] = system: Rattus norvegicus; test: Oral bioavailability in rat at 1 mg/kg by LC/MS/MS; format: ADME, organism-based; settings: in vivo; in short: as §1

With Cc1ccc(-c2c(CN)c(CC(C)C)nc3ccc(N4CC(=O)NCC4=O)cc23)cc1.Cl.Cl the solubility [1] was over 5000 µg/mL, the Vd [2] was 10.7 L/kg and the microsomal CLint at 1 µM [3] was 96 µL/min/mg. For the same compound, the Vd [4] was 1.49 L/kg, the AUC [5] was 1410 ng·h/mL and the F [6] was 49.2%. The AUC [7] was 28.5 ng·h/mL, the microsomal CLint at 1 µM [8] was 16 µL/min/mg and the microsomal CLint at 1 µM [9] was 2 µL/min/mg. The F [10] was 8%.
